Measured values: ChEMBL document CHEMBL1821604, “Anticancer activity and cDNA microarray studies of a (RS)-1,2,3,5-tetrahydro-4,1-benzoxazepine-3-yl]-6-chloro-9H-purine, and an acyclic (RS)-O,N-acetalic 6-chloro-7H-purine” (Eur J Med Chem, 2011)

Columns and labels:
Format in all cases: functional
MCF7 [1] = test: Down regulation of C20orf54 gene expression in human MCF7 cells at IC50 after 48 hrs by cDNA microarray technique relative to control
In short: (§1)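 8 × 10⁶ cells exposed 48 h to compound at its IC50 concentration; total RNA isolated with trizol/chloroform and RNeasy columns including on-column DNase step; RNA quantified by OD 260/280; DMSO-treated cultures as control.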

HT-29 [2] = test: Upregulation of Beta4GalNAc-T4 gene expression in human HT-29 cells at IC50 after 48 hrs by cDNA microarray technique relative to control
MCF7 [3] = test: Upregulation of MGC32020 gene expression in human MCF7 cells at IC50 after 48 hrs by cDNA microarray technique relative to control
MCF7 [4] = test: Down regulation of ZNF336 gene expression in human MCF7 cells at IC50 after 48 hrs by cDNA microarray technique relative to control
MCF7 [5] = test: Upregulation of BTBD12 gene expression in human MCF7 cells at IC50 after 48 hrs by cDNA microarray technique relative to control
HT-29 [6] = test: Upregulation of AVIL gene expression in human HT-29 cells at IC50 after 48 hrs by cDNA microarray technique relative to control
HT-29 [7] = test: Down regulation of POU6F1 gene expression in human HT-29 cells at IC50 after 48 hrs by cDNA microarray technique relative to control
HT-29 [8] = test: Down regulation of LOC144448 gene expression in human HT-29 cells at IC50 after 48 hrs by cDNA microarray technique relative to control
MCF7 [9] = test: Down regulation of CORO2B gene expression in human MCF7 cells at IC50 after 48 hrs by cDNA microarray technique relative to control; in short: as §1
MCF7 [10] = test: Down regulation of FLJ12985 gene expression in human MCF7 cells at IC50 after 48 hrs by cDNA microarray technique relative to control
In short: (§2)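 Cells (8 × 10⁶) were cultured in DMEM with 10% heat-inactivated FBS at 37 °C under 5% CO₂. They were exposed for 48 h to compound at its IC₅₀, with DMSO-treated parallel cultures as controls (final DMSO ≤0.1% v/v). Total RNA was isolated by trizol/chloroform phase separation, RNeasy column cleanup and on-column DNase, then quantified by OD260/OD280. Expression was profiled by cDNA microarray relative to control.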

HT-29 [11] = test: Upregulation of TREM4 gene expression in human HT-29 cells at IC50 after 48 hrs by cDNA microarray technique relative to control
HT-29 [12] = test: Upregulation of COL1A1 gene expression in human HT-29 cells at IC50 after 48 hrs by cDNA microarray technique relative to control
HT-29 [13] = test: Down regulation of ALB gene expression in human HT-29 cells at IC50 after 48 hrs by cDNA microarray technique relative to control; in short: as §1
HT-29 [14] = test: Down regulation of MOG gene expression in human HT-29 cells at IC50 after 48 hrs by cDNA microarray technique relative to control
MCF7 [15] = test: Down regulation of SNTG1 gene expression in human MCF7 cells at IC50 after 48 hrs by cDNA microarray technique relative to control
MCF7 [16] = test: Down regulation of P53AIP1 gene expression in human MCF7 cells at IC50 after 48 hrs by cDNA microarray technique relative to control
HT-29 [17] = test: Down regulation of RAB3D gene expression in human HT-29 cells at IC50 after 48 hrs by cDNA microarray technique relative to control
HT-29 [18] = test: Down regulation of MDGA1 gene expression in human HT-29 cells at IC50 after 48 hrs by cDNA microarray technique relative to control
MCF7 [19] = test: Down regulation of C11orf8 gene expression in human MCF7 cells at IC50 after 48 hrs by cDNA microarray technique relative to control; in short: as §1
HT-29 [20] = test: Down regulation of HNRPA2B1 gene expression in human HT-29 cells at IC50 after 48 hrs by cDNA microarray technique relative to control; in short: as §2
HT-29 [21] = test: Down regulation of PLCB4 gene expression in human HT-29 cells at IC50 after 48 hrs by cDNA microarray technique relative to control
MCF7 [22] = test: Down regulation of C9orf125 gene expression in human MCF7 cells at IC50 after 48 hrs by cDNA microarray technique relative to control; in short: as §1
HT-29 [23] = test: Down regulation of ZFYVE9 gene expression in human HT-29 cells at IC50 after 48 hrs by cDNA microarray technique relative to control
HT-29 [24] = test: Down regulation of RALGDS gene expression in human HT-29 cells at IC50 after 48 hrs by cDNA microarray technique relative to control
MCF7 [25] = test: Down regulation of ZNF365 gene expression in human MCF7 cells at IC50 after 48 hrs by cDNA microarray technique relative to control
MCF7 [26] = test: Upregulation of GABARAPL1 gene expression in human MCF7 cells at IC50 after 48 hrs by cDNA microarray technique relative to control
MCF7 [27] = test: Upregulation of ZNF505 gene expression in human MCF7 cells at IC50 after 48 hrs by cDNA microarray technique relative to control
HT-29 [28] = test: Down regulation of GANAB gene expression in human HT-29 cells at IC50 after 48 hrs by cDNA microarray technique relative to control; in short: as §2
HT-29 [29] = test: Down regulation of PRKCABP gene expression in human HT-29 cells at IC50 after 48 hrs by cDNA microarray technique relative to control
MCF7 [30] = test: Down regulation of BIVM gene expression in human MCF7 cells at IC50 after 48 hrs by cDNA microarray technique relative to control; in short: as §1
HT-29 [31] = test: Down regulation of GK001 gene expression in human HT-29 cells at IC50 after 48 hrs by cDNA microarray technique relative to control; in short: as §2
HT-29 [32] = test: Down regulation of STK19 gene expression in human HT-29 cells at IC50 after 48 hrs by cDNA microarray technique relative to control
MCF7 [33] = test: Upregulation of X77737 gene expression in human MCF7 cells at IC50 after 48 hrs by cDNA microarray technique relative to control
HT-29 [34] = test: Down regulation of AQP3 gene expression in human HT-29 cells at IC50 after 48 hrs by cDNA microarray technique relative to control; in short: as §1
HT-29 [35] = test: Upregulation of TP53INP1 gene expression in human HT-29 cells at IC50 after 48 hrs by cDNA microarray technique relative to control
HT-29 [36] = test: Down regulation of DNAJC7 gene expression in human HT-29 cells at IC50 after 48 hrs by cDNA microarray technique relative to control; in short: as §2
MCF7 [37] = test: Upregulation of CD1B gene expression in human MCF7 cells at IC50 after 48 hrs by cDNA microarray technique relative to control
HT-29 [38] = test: Down regulation of TMED9 gene expression in human HT-29 cells at IC50 after 48 hrs by cDNA microarray technique relative to control

COC(CN(c1ccccc1CO)S(=O)(=O)c1ccccc1[N+](=O)[O-])n1cnc2ncnc(Cl)c21 (racemic)
fold change (FC) (MCF7 [1]): -2.14
fold change (FC) (HT-29 [2]): 3.08
fold change (FC) (MCF7 [3]): 2.09
fold change (FC) (MCF7 [4]): -2.45
fold change (FC) (MCF7 [5]): 3.24
fold change (FC) (HT-29 [6]): 2.46
fold change (FC) (HT-29 [7]): -3.13
fold change (FC) (HT-29 [8]): -2.45
fold change (FC) (MCF7 [9]): -2.01
fold change (FC) (MCF7 [10]): -2.11
fold change (FC) (HT-29 [11]): 2.27
fold change (FC) (HT-29 [12]): 4.97
fold change (FC) (HT-29 [13]): -2.32
fold change (FC) (HT-29 [14]): -2.65
fold change (FC) (MCF7 [15]): -2.46
fold change (FC) (MCF7 [16]): -2.4
fold change (FC) (HT-29 [17]): -2.24

O=C(OCC1c2ccccc2-c2ccccc21)N1CC(n2cnc3c(Cl)ncnc32)OCc2ccccc21 (racemic)
fold change (FC) (HT-29 [18]): -3.92
fold change (FC) (MCF7 [19]): -2.88
fold change (FC) (HT-29 [20]): -2.33
fold change (FC) (HT-29 [21]): -2.11
fold change (FC) (MCF7 [22]): -3.38
fold change (FC) (HT-29 [23]): -2.52
fold change (FC) (HT-29 [24]): -2.01
fold change (FC) (MCF7 [25]): 2
fold change (FC) (MCF7 [26]): 2.07
fold change (FC) (MCF7 [27]): 5.62
fold change (FC) (HT-29 [28]): -2.04
fold change (FC) (HT-29 [29]): -2.13
fold change (FC) (MCF7 [30]): -2.05
fold change (FC) (HT-29 [31]): -2.03
fold change (FC) (HT-29 [32]): -2.34
fold change (FC) (MCF7 [33]): 3.11
fold change (FC) (HT-29 [34]): -2.53
fold change (FC) (HT-29 [35]): 2.58
fold change (FC) (HT-29 [36]): -2.2
fold change (FC) (MCF7 [37]): 2.31
fold change (FC) (HT-29 [38]): -3.95
